Laboratory results taken from ChEMBL document CHEMBL3046951, “Volatile constituents from the leaves of Callicarpa japonica Thunb. and their antibacterial activities” (2004).

Tests used:
Format in all cases: functional
[1] = tested on: Staphylococcus aureus; experiment: Antimicrobial activity against Staphylococcus aureus ATCC 25923 assessed as growth inhibition rate at 5.32 mg/l after 72 hr by spectrophotometry; conditions: ATCC 25923, 72 h, read-out: GI
[2] = tested on: Escherichia coli; experiment: Antimicrobial activity against Escherichia coli O157:H7 ATCC 43894 assessed as growth inhibition rate at 5.32 mg/l after 72 hr by spectrophotometry; conditions: O157:H7 ATCC 43894, 72 h, read-out: GI
[3] = tested on: Bacillus cereus; experiment: Antimicrobial activity against Bacillus cereus ATCC 11778 assessed as growth inhibition rate at 5.32 mg/l after 72 hr by spectrophotometry; conditions: ATCC 11778, 72 h, read-out: GI
Method in brief: (§1)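 Pure volatile compounds (purity >95%; one at 90%) were tested against B. cereus ATCC 11778. The strain was grown at 30 °C in nutrient broth for 24 h, then subcultured for 18 h. Optical density was read in a Bioscreen C every 24 h for 72 h, with 10% Tween 80 as the control.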

[4] = tested on: Vibrio parahaemolyticus; experiment: Antimicrobial activity against Vibrio parahaemolyticus ATCC 33844 assessed as growth inhibition rate at 5.32 mg/l after 72 hr by spectrophotometry; conditions: ATCC 33844, 72 h, read-out: GI
[5] = tested on: Listeria monocytogenes; experiment: Antimicrobial activity against Listeria monocytogenes ATCC 19111 assessed as growth inhibition rate at 5.32 mg/l after 72 hr by spectrophotometry; conditions: ATCC 19111, 72 h, read-out: GI
Method in brief: (§2)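 L. monocytogenes was grown at 30 °C in tryptic soy broth, subcultured for 18 h, and exposed to pure volatile compounds (>95% purity). Growth was followed by Bioscreen C optical density every 24 h for 72 h against a 10% Tween 80 control.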

[6] = tested on: Salmonella typhimurium; experiment: Antimicrobial activity against Salmonella enterica subsp. enterica serovar Typhimurium ATCC 14028 assessed as growth inhibition rate at 5.32 mg/l after 72 hr by spectrophotometry; conditions: ATCC 14028, 72 h, read-out: GI
[7] = tested on: Salmonella typhimurium; experiment: Antimicrobial activity against Salmonella enterica subsp. enterica serovar Typhimurium ATCC 14028 assessed as growth inhibition rate at 10.36 mg/l after 72 hr by spectrophotometry; conditions: ATCC 14028, 72 h, read-out: GI
Method in brief: (§3)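 Salmonella Typhimurium ATCC 14028 grown in nutrient broth at 30 °C, precultured 24 h, then subcultured 1:100 for 18 h before testing. Single volatile compounds (>95% pure) were added. OD was read every 24 h over 72 h in a Bioscreen C, with 10% Tween 80 as the comparison control.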

[8] = tested on: Listeria monocytogenes; experiment: Antimicrobial activity against Listeria monocytogenes ATCC 19111 assessed as growth inhibition rate at 10.36 mg/l after 72 hr by spectrophotometry; conditions: ATCC 19111, 72 h, read-out: GI; method in brief: as §2
[9] = tested on: Vibrio parahaemolyticus; experiment: Antimicrobial activity against Vibrio parahaemolyticus ATCC 33844 assessed as growth inhibition rate at 10.36 mg/l after 72 hr by spectrophotometry; conditions: ATCC 33844, 72 h, read-out: GI
[10] = tested on: Bacillus cereus; experiment: Antimicrobial activity against Bacillus cereus ATCC 11778 assessed as growth inhibition rate at 10.36 mg/l after 72 hr by spectrophotometry; conditions: ATCC 11778, 72 h, read-out: GI; method in brief: as §1
[11] = tested on: Escherichia coli; experiment: Antimicrobial activity against Escherichia coli O157:H7 ATCC 43894 assessed as growth inhibition rate at 10.36 mg/l after 72 hr by spectrophotometry; conditions: O157:H7 ATCC 43894, 72 h, read-out: GI
[12] = tested on: Staphylococcus aureus; experiment: Antimicrobial activity against Staphylococcus aureus ATCC 25923 assessed as growth inhibition rate at 10.36 mg/l after 72 hr by spectrophotometry; conditions: ATCC 25923, 72 h, read-out: GI
[13] = tested on: Salmonella typhimurium; experiment: Antimicrobial activity against Salmonella enterica subsp. enterica serovar Typhimurium ATCC 14028 assessed as growth inhibition rate at 43.2 mg/l after 72 hr by spectrophotometry; conditions: ATCC 14028, 72 h, read-out: GI; method in brief: as §3
[14] = tested on: Bacillus cereus; experiment: Antimicrobial activity against Bacillus cereus ATCC 11778 assessed as growth inhibition rate at 43.2 mg/l after 72 hr by spectrophotometry; conditions: ATCC 11778, 72 h, read-out: GI; method in brief: as §1
[15] = tested on: Listeria monocytogenes; experiment: Antimicrobial activity against Listeria monocytogenes ATCC 19111 assessed as growth inhibition rate at 43.2 mg/l after 72 hr by spectrophotometry; conditions: ATCC 19111, 72 h, read-out: GI; method in brief: as §2
[16] = tested on: Escherichia coli; experiment: Antimicrobial activity against Escherichia coli O157:H7 ATCC 43894 assessed as growth inhibition rate at 43.2 mg/l after 72 hr by spectrophotometry; conditions: O157:H7 ATCC 43894, 72 h, read-out: GI
[17] = tested on: Staphylococcus aureus; experiment: Antimicrobial activity against Staphylococcus aureus ATCC 25923 assessed as growth inhibition rate at 43.2 mg/l after 72 hr by spectrophotometry; conditions: ATCC 25923, 72 h, read-out: GI
[18] = tested on: Vibrio parahaemolyticus; experiment: Antimicrobial activity against Vibrio parahaemolyticus ATCC 33844 assessed as growth inhibition rate at 43.2 mg/l after 72 hr by spectrophotometry; conditions: ATCC 33844, 72 h, read-out: GI

CCCCCC(O)CC (stereo not drawn) [3-OCTANOL]
inhibition of growth at 5.32 µg/mL [1]: 52.6%
inhibition of growth at 5.32 µg/mL [2]: 8.9%
inhibition of growth at 5.32 µg/mL [3]: 43%
inhibition of growth at 5.32 µg/mL [4]: 70.7%
inhibition of growth at 5.32 µg/mL [5]: 21.5%
inhibition of growth at 5.32 µg/mL [6]: 20.6%

CC/C=C\CO [CIS-2-PENTEN-1-OL]
inhibition of growth at 10.36 µg/mL [7]: 9.4%
inhibition of growth at 10.36 µg/mL [8]: 0%
inhibition of growth at 10.36 µg/mL [9]: 10.5%
inhibition of growth at 10.36 µg/mL [10]: 20.4%
inhibition of growth at 10.36 µg/mL [11]: 21.9%
inhibition of growth at 10.36 µg/mL [12]: 8.1%

CC/C=C\CCO [CIS-3-HEXENOL]
inhibition of growth at 43.2 µg/mL [13]: 56.2%
inhibition of growth at 43.2 µg/mL [14]: 14.3%
inhibition of growth at 43.2 µg/mL [15]: 10.3%
inhibition of growth at 43.2 µg/mL [16]: 41%
inhibition of growth at 43.2 µg/mL [17]: 21.6%
inhibition of growth at 43.2 µg/mL [18]: 73.7%
